Hits are enriched below; roughly 6.6% of the tested compounds scored in any of these assays.
M1 antagonist = antagonists of rat M1 muscarinic receptor; P08482; B-score at 10 µM; 3.4% of 64,000 active; CHO-M1 cells, Fluo-4 calcium, ACh EC80 antagonist mode; stronger effect = lower value;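 active = calcium fluorescence response, raw or row-and-column corrected B-score, differing from the plate sample mean either way at a set confidence level, mostly lower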
JNK3 blocker = JNK3 (human) kinase inhibition; P53779; inhibition, % at 8 µM; purified JNK3 kinase activity, HTS; 0.61% of 60,000 active; in the data active = inhibition above about 17%
Target sequence (P53779 whole entry, looked up): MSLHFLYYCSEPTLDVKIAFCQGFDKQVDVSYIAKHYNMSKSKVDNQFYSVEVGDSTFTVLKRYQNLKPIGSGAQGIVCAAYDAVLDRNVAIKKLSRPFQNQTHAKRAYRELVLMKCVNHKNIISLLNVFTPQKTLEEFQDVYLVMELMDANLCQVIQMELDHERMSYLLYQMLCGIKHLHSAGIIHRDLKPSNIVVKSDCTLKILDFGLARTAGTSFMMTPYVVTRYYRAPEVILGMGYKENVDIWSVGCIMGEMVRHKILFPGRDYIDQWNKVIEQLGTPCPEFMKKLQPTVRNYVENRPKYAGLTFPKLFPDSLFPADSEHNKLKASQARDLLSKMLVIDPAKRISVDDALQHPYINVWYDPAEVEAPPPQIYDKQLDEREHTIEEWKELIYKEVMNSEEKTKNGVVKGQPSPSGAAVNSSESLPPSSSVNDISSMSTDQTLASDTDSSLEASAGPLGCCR
M1 ag = agonists of M1 muscarinic receptor | 3% of 64,000 active | CHO-M1 cells, Fluo-4 calcium fluorescence, agonist mode; stronger effect = higher value | B-score at 10 µM;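 active = fluorescence rise, raw or as B-score row- and column-corrected plate score, outside the 99.7% band of its plate's samples, either direction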
HEK293 NFkB inh = inhibitors of the PMA/ionomycin-induced NF-kB reporter in HEK293 cells. HEK-293 NF-kB luciferase reporter, luminescence. AID 465. inhibition, % at 3 µM. 0.21% of 62,000 active;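 active = inhibition above the mean of all tested compounds plus 3 SD, cut at about 40% in these data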
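System – HEK-293 cells with stable firefly luciferase reporter driven by four HIV NF-kB elements · Doses – one dose, 3 µM · Schedule – 1 h compound pre-incubation, 16 h PMA/ionomycin at 37 °C · Technique – luminescence from luciferase substrate reagent · Measure – percent inhibition normalized per plate to DMSO and reference-inhibitor controls · Replicates – tested once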
HER2 expr 66K = Her2 kinase expression inhibition. SKBR-3 HER2 protein level, AlphaScreen, 18-24 h; stronger effect = lower value. HER2 level % of control, % at 10 µM. 0.69% of 65,000 active. AID 645;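 active = HER2 level under 5% of the carrier-only control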;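 note: lower value means stronger loss of Her2 protein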
BAP1 inh = blocks human BAP1 ubiquitin-AMC hydrolysis; AID 436; 0.48% of 72,000 active; calls only at 20 µM; Q92560; recombinant BAP1, Ub-AMC hydrolysis fluorescence kinetic; stronger effect = lower value;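 active = activity remaining at or below 50% of control, provided the compound also passes the data quality filters; inactive = the rest, including low values that fail the filters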
M1 antag conf = M1 muscarinic receptor (rat) antagonism, confirmed. shares compounds with M1 antagonist. CHO-M1 cells, Fluo-4 calcium, ACh EC80 antagonism; stronger effect = lower value. calcium response (max-min fluorescence) at 10 µM. 43% of 1,700 active;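 active = calcium response below the same-plate mean of wells given acetylcholine alone at its 80%-effect dose, minus 3 SD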
mGluR4 antag = acts on human mGluR4 in M1 antagonist selectivity test; shares compounds with M1 antagonist; CHO-mGluR4 calcium flux, Fluo-4 fluorescence, glutamate EC80; stronger effect = lower value; fluorescence response (max-min) at 10 µM; 0.9% of 1,700 active; AID 678;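 active = fluorescence response below the plate's average for near-maximal glutamate wells, less 3 SD of those wells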;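 note: raw unnormalized fluorescence span taken in the window right after glutamate addition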
A number is an active result; – = inactive; · = not tested or not shown.

SMILES	M1 antagonist	JNK3 blocker	M1 ag	HEK293 NFkB inh	HER2 expr 66K	BAP1 inh	M1 antag conf	mGluR4 antag
Cc1cc(C)n2nc(SCC(=O)NCc3ccco3)nc2n1	–	·	–	–	–	–	·	·
CCC(C)N(C(=O)COC(=O)Cc1n[nH]c(=O)c2ccccc12)C1CCS(=O)(=O)C1 (configuration not stated)	-3.6	–	–	–	–	–	–	–
CCOC(=O)C1CCCN(C(=O)c2cc3c(C)nc4ccccc4c3o2)C1 (configuration not stated)	-2.7	–	–	–	–	–	486	143
COC(=O)c1ccccc1NC(=O)CN1CCN(C23CC4CC(CC(C4)C2)C3)CC1	-11	–	–	–	–	–	393	–
Cc1cc(C)nc(SCc2nnc(SCc3ccccc3Cl)o2)n1	-4.5	–	–	–	–	–	–	–
CC(C)NC(=O)Cn1nnc(-c2cccc(NC(=O)c3ccccc3F)c2)n1	-17	–	–	–	–	–	–	–
COC(=O)c1cc(NC(=O)C2COc3ccccc3O2)cc(C(=O)OC)c1 (configuration not stated)	-13	–	–	–	–	–	–	–
CCOC(=O)N1CCC(NC(=O)CCc2c(C)nc3c(c(C)nn3C(C)(C)C)c2C)CC1	-1	–	–	–	–	–	–	–
O=C(CCN1CCc2ccccc2C1)Nc1cccc(F)c1	-1	–	–	–	–	–	–	–
Cc1cc2ncn(C(=O)c3c(-c4ccccc4Cl)noc3C)c2cc1C	-5.53	–	–	–	–	–	264	–
Cn1c(=O)cc(SCC(=O)N2CCN(Cc3ccc4c(c3)OCO4)CC2)c2ccccc21	-2.1	–	–	–	–	–	474	–
O=c1c2ccccc2nnn1CSc1nnc(COc2ccc(Cl)cc2)n1Cc1ccco1	–	–	–	–	–	–	·	·
Cc1ccc(NC(=O)c2cccc(N3C(=O)CCC3=O)c2)c(C(=O)c2ccccc2)c1	·	·	·	·	·	–	·	·
COc1ccc(C23CC4CC(CC(C4)C2)C3)cc1N=Cc1ccc([N+](=O)[O-])cc1	·	·	·	·	·	–	·	·
COc1ccc(N2C(=O)CCC(C(=O)N3CCOCC3)C2c2ccc(F)cc2)cc1 (configuration not stated)	-3.1	·	–	–	–	·	–	–
CCN1CCCc2cc(O)ccc21	·	·	·	·	·	–	·	·
CCN(CC)CCOC(=O)C1(c2ccccc2)CCOCC1	-15	–	–	–	–	–	102	–
COc1cc(-c2cc(C(F)(F)F)n3ncc(C(=O)Nc4cccnc4Cl)c3n2)cc(OC)c1OC	·	·	·	·	·	–	·	·
COC(=O)c1cc2c(=O)n3ccccc3nc2n(C)c1=N	–	–	–	–	–	·	·	·
CN(C)c1cc[n+](CC(=O)c2ccc(Cl)cc2)cc1	·	·	·	·	·	–	·	·
Cn1c(CCN2CCCCC2)nc2cc(NS(=O)(=O)c3ccc(Cl)cc3)ccc21	-3.1	–	–	–	–	–	305	–
CC1(C)NC(=O)N(CC(O)CN(c2cccc3ccccc23)S(=O)(=O)c2ccccc2)C1=O (configuration not stated)	·	·	·	·	·	–	·	·
COC(=O)C1C(=O)c2c([nH]c(C(=O)OC3CCCCC3)c2C)CC1C (configuration not stated)	–	–	–	–	–	–	·	·
CC1=C(C(=O)OCC2CCCO2)C(c2ccc([N+](=O)[O-])cc2)C2=C(CCCC2=O)N1 (configuration not stated)	·	·	·	·	·	–	·	·
Clc1c(CSc2nc3ccccc3o2)nc2sccn12	–	·	–	–	·	–	·	·
SMILES	M1 antagonist	JNK3 blocker	M1 ag	HEK293 NFkB inh	HER2 expr 66K	BAP1 inh	M1 antag conf	mGluR4 antag
CCOC(=O)c1ccc(N2C(=O)C3C(C2=O)C(C(=O)c2ccc(Cl)cc2)N2CCCC32)cc1 (configuration not stated)	-1.67	–	–	–	–	·	–	–
CN1CCN(CCCNC(=O)c2cc3c(=O)n(C)c4ccccc4c3s2)CC1	-2.77	–	–	–	–	–	–	–
Cc1sc2nc3ccc(N4CCCCC4)nn3c(=O)c2c1C	-2.3	–	–	–	–	–	–	–
COc1cccc(-c2cnc(NCc3cc(Cl)ccc3O)n2C)c1	-5.05	–	–	–	–	–	359	–
O=C(NCCN1CCOCC1)C1CCC(=O)N1C1CCCCC1 (configuration not stated)	-1.4	–	–	–	–	–	–	–
Cc1ccc(NC(=O)COc2ccc(C34CC5CC(CC(C5)C3)C4)cc2)cc1	·	·	·	·	·	–	·	·
O=C(O)c1ccc(NC(=O)C2CC=CCC2C(=O)O)cc1 (configuration not stated)	-7.2	–	–	–	–	–	–	–
O=C(c1cnn2ccccc12)N(Cc1ccco1)C1CCCC1	-4.6	–	–	–	–	–	396	–
C/C(O)=c1/ccc2cccc3ncnc1c23	·	·	·	·	·	–	·	·
Nc1c(-c2ccc(Cl)cc2)nnn1-c1ccccc1	-3.2	·	–	–	–	–	–	–
Cc1ccc(Nc2nc(CSc3nnnn3C)cs2)cc1	-4.78	–	–	–	–	–	–	–
COc1cccc(-c2nc(CS(=O)(=O)CC(=O)NCCCN3CCc4ccccc4C3)c(C)o2)c1	-1.8	–	–	–	–	–	–	–
Cc1cc(C(=O)COC(=O)c2n[nH]c3ccccc23)c(C)n1C	–	–	–	–	–	–	·	·
O=C(NCc1ccc2c(c1)OCO2)C1CC(=O)N(C2CCCC2)C1 (configuration not stated)	-2.91	–	–	–	–	–	–	–
CCCCOC(=O)Nc1cccc(C(C)=O)c1	-4.76	–	–	–	–	–	–	–
COC(=O)c1ccc2[nH]c(C)cc(=O)c2c1	-6.5	·	–	–	–	·	210	–
Cc1ccc(Nc2nc(-c3cc4ccccc4oc3=O)cs2)cc1	·	·	·	·	·	–	·	·
COC(=O)Nc1nnc(CCc2ccccc2)s1	–	–	–	–	–	–	·	·
CCc1nc(NCCN2CCOCC2)c2oc3ccccc3c2n1	–	–	–	–	–	–	·	·
Cc1cc(NC(=O)CSc2nnc(C)c(=O)[nH]2)no1	-2.3	–	–	–	–	–	–	–
CN(CC(=O)Nc1ccc(C#N)cc1)Cc1ccc(Cl)cc1	–	–	–	–	–	–	·	·
CCOC(=O)c1c(C)oc2ccc(O)c(CN(C)C)c12	-1.3	–	–	–	–	–	–	–
C(=N\n1cnnc1)/c1ccc(-c2ccccc2)cc1	-7.4	–	–	–	–	–	–	–
